Experimental data as given in ChEMBL document CHEMBL1781959, “Synthesis and in vitro antitumor activity of substituted quinazoline and quinoxaline derivatives: search for anticancer agent” (Eur J Med Chem, 2011).

Legend:
Type in all cases: functional
UACC-257 = experiment: Anticancer activity against human UACC257 cells assessed as cell growth promotion at 10^-5 M after 48 hrs by SRB assay relative to control
HT-29 = experiment: Anticancer activity against human HT-29 cells assessed as cell growth promotion at 10^-5 M after 48 hrs by SRB assay relative to control
MDA-MB-468 = experiment: Anticancer activity against human MDA-MB-468 cells assessed as cell growth promotion at 10^-5 M after 48 hrs by SRB assay relative to control
K562 = experiment: Anticancer activity against human K562 cells assessed as cell growth promotion at 10^-5 M after 48 hrs by SRB assay relative to control
HCT-116 = experiment: Anticancer activity against human HCT116 cells assessed as cell growth promotion at 10^-5 M after 48 hrs by SRB assay relative to control
NCI/ADR-RES = experiment: Anticancer activity against human NCI/ADR-RES cells assessed as cell growth promotion at 10^-5 M after 48 hrs by SRB assay relative to control
KM12 = experiment: Anticancer activity against human KM12 cells assessed as cell growth promotion at 10^-5 M after 48 hrs by SRB assay relative to control
OVCAR-8 = experiment: Anticancer activity against human OVCAR8 cells assessed as cell growth promotion at 10^-5 M after 48 hrs by SRB assay relative to control
ACHN = experiment: Anticancer activity against human ACHN cells assessed as cell growth promotion at 10^-5 M after 48 hrs by SRB assay relative to control
A549 = experiment: Anticancer activity against human A549 cells assessed as cell growth promotion at 10^-5 M after 48 hrs by SRB assay relative to control
SK-MEL-28 = experiment: Anticancer activity against human SK-MEL-28 cells assessed as cell growth promotion at 10^-5 M after 48 hrs by SRB assay relative to control
MDA-MB-231 = experiment: Anticancer activity against human MDA-MB-231 cells assessed as cell growth promotion at 10^-5 M after 48 hrs by SRB assay relative to control
DU-145 = experiment: Anticancer activity against human DU145 cells assessed as cell growth promotion at 10^-5 M after 48 hrs by SRB assay relative to control
SN12C = experiment: Anticancer activity against human SN12C cells assessed as cell growth promotion at 10^-5 M after 48 hrs by SRB assay relative to control
SK-MEL-5 = experiment: Anticancer activity against human SK-MEL-5 cells assessed as cell growth promotion at 10^-5 M after 48 hrs by SRB assay relative to control
[1] = Anticancer activity against human […] cells assessed as cell growth promotion at 10^-5 M after 48 hrs by SRB assay relative to control
SF-268 = experiment: Anticancer activity against human SF268 cells assessed as cell growth promotion at 10^-5 M after 48 hrs by SRB assay relative to control
NCI-H23 = experiment: Anticancer activity against human NCI-H23 cells assessed as cell growth promotion at 10^-5 M after 48 hrs by SRB assay relative to control
MOLT-4 = experiment: Anticancer activity against human MOLT4 cells assessed as cell growth promotion at 10^-5 M after 48 hrs by SRB assay relative to control
UACC-62 = experiment: Anticancer activity against human UACC62 cells assessed as cell growth promotion at 10^-5 M after 48 hrs by SRB assay relative to control
PC-3 = experiment: Anticancer activity against human PC3 cells assessed as cell growth promotion at 10^-5 M after 48 hrs by SRB assay relative to control
EKVX = experiment: Anticancer activity against human EKVX cells assessed as cell growth promotion at 10^-5 M after 48 hrs by SRB assay relative to control
M14 = experiment: Anticancer activity against human M14 cells assessed as cell growth promotion at 10^-5 M after 48 hrs by SRB assay relative to control
OVCAR-5 = experiment: Anticancer activity against human OVCAR5 cells assessed as cell growth promotion at 10^-5 M after 48 hrs by SRB assay relative to control
COLO 205 = experiment: Anticancer activity against human COLO205 cells assessed as cell growth promotion at 10^-5 M after 48 hrs by SRB assay relative to control
LOX IMVI = experiment: Anticancer activity against human LOXIMVI cells assessed as cell growth promotion at 10^-5 M after 48 hrs by SRB assay relative to control
SF-295 = experiment: Anticancer activity against human SF295 cells assessed as cell growth promotion at 10^-5 M after 48 hrs by SRB assay relative to control
SR = experiment: Anticancer activity against human SR cells assessed as cell growth promotion at 10^-5 M after 48 hrs by SRB assay relative to control
U-251 = experiment: Anticancer activity against human U251 cells assessed as cell growth promotion at 10^-5 M after 48 hrs by SRB assay relative to control
786-0 = experiment: Anticancer activity against human 786-0 cells assessed as cell growth promotion at 10^-5 M after 48 hrs by SRB assay relative to control
OVCAR-3 = experiment: Anticancer activity against human OVCAR3 cells assessed as cell growth promotion at 10^-5 M after 48 hrs by SRB assay relative to control
SNB-19 = experiment: Anticancer activity against human SNB19 cells assessed as cell growth promotion at 10^-5 M after 48 hrs by SRB assay relative to control
HOP-62 = experiment: Anticancer activity against human HOP62 cells assessed as cell growth promotion at 10^-5 M after 48 hrs by SRB assay relative to control
MDA-MB-435 = experiment: Anticancer activity against human MDA-MB-435 cells assessed as cell growth promotion at 10^-5 M after 48 hrs by SRB assay relative to control
SF-539 = experiment: Anticancer activity against human SF539 cells assessed as cell growth promotion at 10^-5 M after 48 hrs by SRB assay relative to control
CAKI-1 = experiment: Anticancer activity against human Caki1 cells assessed as cell growth promotion at 10^-5 M after 48 hrs by SRB assay relative to control
HCC 2998 = experiment: Anticancer activity against human HCC2998 cells assessed as cell growth promotion at 10^-5 M after 48 hrs by SRB assay relative to control
Malme-3M = experiment: Anticancer activity against human MALME-3M cells assessed as cell growth promotion at 10^-5 M after 48 hrs by SRB assay relative to control
TK-10 = experiment: Anticancer activity against human TK10 cells assessed as cell growth promotion at 10^-5 M after 48 hrs by SRB assay relative to control
NCI-H226 = experiment: Anticancer activity against human NCI-H226 cells assessed as cell growth promotion at 10^-5 M after 48 hrs by SRB assay relative to control
CCRF-CEM = experiment: Anticancer activity against human CCRF-CEM cells assessed as cell growth promotion at 10^-5 M after 48 hrs by SRB assay relative to control
NCI-H322M = experiment: Anticancer activity against human NCI-H322M cells assessed as cell growth promotion at 10^-5 M after 48 hrs by SRB assay relative to control
IGROV-1 = experiment: Anticancer activity against human IGROV1 cells assessed as cell growth promotion at 10^-5 M after 48 hrs by SRB assay relative to control
MCF7 = experiment: Anticancer activity against human MCF7 cells assessed as cell growth promotion at 10^-5 M after 48 hrs by SRB assay relative to control
UO-31 = experiment: Anticancer activity against human UO31 cells assessed as cell growth promotion at 10^-5 M after 48 hrs by SRB assay relative to control
RXF 393 = experiment: Anticancer activity against human RXF393 cells assessed as cell growth promotion at 10^-5 M after 48 hrs by SRB assay relative to control
HCT-15 = experiment: Anticancer activity against human HCT15 cells assessed as cell growth promotion at 10^-5 M after 48 hrs by SRB assay relative to control
HL-60(TB) = experiment: Anticancer activity against human HL-60(TB) cells assessed as cell growth promotion at 10^-5 M after 48 hrs by SRB assay relative to control
In short: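 NCI-60 single-dose screen: compound at 10^-5 M, 48 h at 37 °C, 5% CO2; cells grown in RPMI 1640 with 5% FBS and 2 mM L-glutamine, pre-incubated 24 h before dosing. Adherent cells fixed with cold TCA; endpoint is sulforhodamine B protein staining. Percent growth of treated cells is reported relative to untreated control.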

Brc1cccc(/C=C/c2nc3ccccc3nc2SCc2nc3ccccc3[nH]2)c1
Activity (UACC-257): 93.79%
Activity (HT-29): 94.19%
Activity (MDA-MB-468): 101%
Activity (K562): 79.2%
Activity (HCT-116): 78.83%
Activity (NCI/ADR-RES): 89.75%
Activity (KM12): 90.27%
Activity (OVCAR-8): 97.32%
Activity (ACHN): 102%
Activity (A549): 100%
Activity (SK-MEL-28): 86.57%
Activity (MDA-MB-231): 93.29%
Activity (DU-145): 97.76%
Activity (SN12C): 88.36%
Activity (SK-MEL-5): 96.24%
Activity [1]: 108%
Activity (SF-268): 94.82%
Activity (NCI-H23): 93.86%
Activity (MOLT-4): 84.4%
Activity (UACC-62): 79.86%
Activity (PC-3): 125%
Activity (EKVX): 79.01%
Activity (M14): 102%
Activity (OVCAR-5): 94.9%
Activity (COLO 205): 119%
Activity (LOX IMVI): 91.83%
Activity (SF-295): 100%
Activity (SR): 97.29%
Activity (U-251): 90.27%
Activity (786-0): 95.67%
Activity (OVCAR-3): 92.52%
Activity (SNB-19): 94.19%
Activity (HOP-62): 97.73%
Activity (MDA-MB-435): 90.95%
Activity (SF-539): 101%
Activity (CAKI-1): 69.32%
Activity (HCC 2998): 99.44%
Activity (Malme-3M): 86.98%
Activity (TK-10): 103%
Activity (NCI-H226): 96.35%
Activity (CCRF-CEM): 99.77%
Activity (NCI-H322M): 95.01%
Activity (IGROV-1): 101%
Activity (MCF7): 61.74%
Activity (UO-31): 63.7%
Activity (RXF 393): 105%
Activity (HCT-15): 101%
Activity (HL-60(TB)): 96.53%
